Published values gathered from unrelated publications.
Each line is one published result; the experiments were not run side by side.
Read-out: enzyme activity
Action: inhibitor
BTK: Tyrosine-protein kinase BTK (BTK, Homo sapiens, UniProt Q06187)

For `COc1cc2ncnc(Nc3ccc(Oc4ccccc4)cc3C)c2cc1OC`, the inhibition was 71% (BTK; 1 µM).
With `COc1cc2nccc(Oc3ccc(NC(=O)c4c5n(n(-c6ccc(F)cc6)c4=O)CCCC5)cc3)c2cc1OC` the inhibition was -7% (BTK; 0.1 µM).
With `COc1ccc(F)cc1C(=O)NCc1ccc(-c2nn([C@@H](C)C(F)(F)F)c(N)c2C(N)=O)cc1` the inhibition was 97% (BTK; radiometric; 0.1 µM).
`CC/C(=N\NC(=O)NCc1cccc(O)c1)c1ccc(O)c(C)c1O` has an inhibition of -1.8% (Tyrosine-protein kinase BTK (BTK, Homo sapiens, UniProt Q06187, C481S); 0.1 µM).
`Cc1ccc(Nc2nccc(N(C)c3ccc4c(C)n(C)nc4c3)n2)cc1S(N)(=O)=O` has an inhibition of 12% (BTK; 0.3 µM).
`CNCc1ccc(-c2cc(-c3nc(-c4ccc(S(=O)(=O)C(C)C)cc4)cnc3N)on2)cc1` has an inhibition of 4% (BTK; 0.4 µM).
For `CNC(=O)c1cc(Oc2ccc(NC(=O)Nc3ccc(Cl)c(C(F)(F)F)c3)cc2)ccn1`, the inhibition was 43% (BTK; 10 µM).
The inhibition of `O=C(CSc1nc2nccnc2c(=O)n1CCc1ccccc1)Nc1nccs1` is reported as 4% (BTK; 10 µM).
For `CCN(CC)CCNC(=O)c1c(C)[nH]c(/C=C2\C(=O)Nc3ccc(F)cc32)c1C`, the inhibition was 16% (BTK; 0.3 µM).
For `C=CC(=O)Nc1cc(Nc2nccc(Nc3cc(Cl)c(F)cc3C(C)(C)O)n2)c(OC)cc1N1CC[C@@H](N(C)C)C1`, the inhibition was 96% (BTK; 1 µM).
`CN(C)C1CCN(CC#Cc2nn(C3CCCC3)c3nc(NCc4ccccc4)ncc23)C1` (stereo not shown) has an inhibition of 22% (BTK; FRET; 10 µM).
`CCCS(=O)(=O)Nc1ccc(F)c(C(=O)c2c[nH]c3ncc(-c4ccc(Cl)cc4)cc23)c1F` gave an inhibition of less than 10% (BTK; 1 µM).
`CN(c1ncccc1CNc1nc(Nc2ccc3c(c2)CC(=O)N3)ncc1C(F)(F)F)S(C)(=O)=O` gave an inhibition of 65% (BTK; 1 µM).
